Reference: ChEMBL document CHEMBL1155031, “Structure-activity relationships of 7-deaza-6-benzylthioinosine analogues as ligands of Toxoplasma gondii adenosine kinase” (J Med Chem, 2008)
pIC50, pKi: −log10 of the molar value.

What was measured:
Adenosine kinase = biological target: T1, Adenosine kinase (Toxoplasma gondii, UniProt Q9TVW2); assay: Binding affinity to purified Toxoplasma gondii adenosine kinase
T1 sequence (Q9TVW2 whole entry): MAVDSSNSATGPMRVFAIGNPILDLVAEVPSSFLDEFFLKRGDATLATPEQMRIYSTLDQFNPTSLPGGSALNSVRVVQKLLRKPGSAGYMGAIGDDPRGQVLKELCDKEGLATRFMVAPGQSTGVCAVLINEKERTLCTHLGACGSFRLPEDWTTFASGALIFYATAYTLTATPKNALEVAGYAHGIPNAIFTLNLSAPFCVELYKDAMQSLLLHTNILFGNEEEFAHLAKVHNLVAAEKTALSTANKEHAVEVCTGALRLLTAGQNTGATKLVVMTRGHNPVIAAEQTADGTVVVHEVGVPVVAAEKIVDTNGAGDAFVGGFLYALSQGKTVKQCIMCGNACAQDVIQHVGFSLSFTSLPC
How it was run: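 Radiometric assay at 37 °C in 50 mM Tris-Cl pH 7.4 with 2.5 mM ATP, 5 mM MgCl₂, creatine phosphate/creatine kinase regeneration and 5 µM [8-¹⁴C]adenosine, plus varied inhibitor. Reaction stopped by boiling, then adenosine and AMP separated by TLC and quantified. Apparent Ki from Dixon plots (1/V vs [I]), taken as equal to apparent Km for alternative substrates. Mean ± SD, ≥2 experiments in triplicate.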

Toxoplasma gondii [1] = assay: Antitoxoplasma activity against wild type Toxoplasma gondii RH assessed as survival at 25 uM after 18 hrs by [5,6-[…]]uracil incorporation assay; format: functional
How it was run: (§1)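 Human foreskin fibroblast monolayers (≤20 passages, RPMI 1640) seeded ~5×10⁵ cells/well, attached 24 h at 37 °C, 5% CO2. Infected with isolated tachyzoites at 1 parasite/cell in 3% FBS for 1 h, then washed. Compounds were dissolved in 50% ethanol and added at final 0, 5, 10, 25 or 50 µM with 10% FBS. Survival was read as radiolabeled uracil incorporation into TCA-precipitated nucleic acid versus untreated controls, at least in triplicate.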

[2] = Toxicity against human foreskin fibroblasts at 5 uM after 48 hrs by MTT method; format: cell-based, Fibroblast; conditions: read-out: Survival
How it was run: (§2)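 Uninfected human foreskin fibroblasts (≤20 passages, RPMI 1640) seeded ~10⁵ cells/well and attached ≥24 h at 37 °C, 5% CO2. Compound in medium added to final concentrations, then 48 h incubation. MTT was added for 4 h, formazan dissolved in DMSO and absorbance read at 540 nm. At least two independent experiments, each in triplicate.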

Toxoplasma gondii [3] = assay: Antitoxoplasma activity against wild type Toxoplasma gondii RH assessed as survival after 18 hrs by [5,6-[…]]uracil incorporation assay; format: functional, organism-based
[4] = Toxicity against human foreskin fibroblasts at 25 uM after 48 hrs by MTT method; format: cell-based, Fibroblast; conditions: read-out: Survival; how it was run: as §2
[5] = Toxicity against human foreskin fibroblasts at 10 uM after 48 hrs by MTT method; format: cell-based, Fibroblast; conditions: read-out: Survival; how it was run: as §2
Toxoplasma gondii [6] = assay: Antitoxoplasma activity against wild type Toxoplasma gondii RH assessed as survival at 10 uM after 18 hrs by [5,6-[…]]uracil incorporation assay; format: functional; how it was run: as §1
[7] = Toxicity against human foreskin fibroblasts at 50 uM after 48 hrs by MTT method; format: cell-based, Fibroblast; conditions: read-out: Survival; how it was run: as §2
Toxoplasma gondii [8] = assay: Antitoxoplasma activity against wild type Toxoplasma gondii RH assessed as survival at 5 uM after 18 hrs by [5,6-[…]]uracil incorporation assay; format: functional; how it was run: as §1
Toxoplasma gondii [9] = assay: Antitoxoplasma activity against wild type Toxoplasma gondii RH assessed as survival at 50 uM after 18 hrs by [5,6-[…]]uracil incorporation assay; format: functional; how it was run: as §1
Toxoplasma gondii [10] = assay: Antitoxoplasma activity against adenosine kinase deficient Toxoplasma gondii TgAK-3 assessed as survival at 5 uM after 18 hrs by [5,6-[…]]uracil incorporation assay; format: functional; how it was run: as §1
Toxoplasma gondii [11] = assay: Antitoxoplasma activity against adenosine kinase deficient Toxoplasma gondii TgAK-3 assessed as survival at 10 uM after 18 hrs by [5,6-[…]]uracil incorporation assay; format: functional; how it was run: as §1
Toxoplasma gondii [12] = assay: Antitoxoplasma activity against adenosine kinase deficient Toxoplasma gondii TgAK-3 assessed as survival at 25 uM after 18 hrs by [5,6-[…]]uracil incorporation assay; format: functional; how it was run: as §1
Toxoplasma gondii [13] = assay: Antitoxoplasma activity against adenosine kinase deficient Toxoplasma gondii TgAK-3 assessed as survival at 50 uM after 18 hrs by [5,6-[…]]uracil incorporation assay; format: functional; how it was run: as §1

OC[C@H]1O[C@@H](n2ccc3c(SCc4ccccc4)ncnc32)[C@H](O)[C@@H]1O
pKi (Adenosine kinase): 4.55

CCc1nc(N)nc(N)c1-c1ccc(Cl)cc1 [PYRIMETHAMINE]
survival at 25 µM (Toxoplasma gondii [1]): 13.8% | viability at 48 h, 5 µM [2]: 101% | pIC50 (Toxoplasma gondii [3]): 5.23 | viability at 48 h, 25 µM [4]: 108% | viability at 48 h, 10 µM [5]: 100% | survival at 10 µM (Toxoplasma gondii [6]): 36.5% | viability at 48 h, 50 µM [7]: 108% | survival at 5 µM (Toxoplasma gondii [8]): 55.6% | survival at 50 µM (Toxoplasma gondii [9]): 5.8%

Nc1ncnc2c1ncn2[C@@H]1O[C@H](CO)[C@@H](O)[C@H]1O [ADENOSINE]
pKi (Adenosine kinase): 5.05

C=Cc1ccc(CSc2ncnc3c2ccn3[C@@H]2O[C@H](CO)[C@@H](O)[C@H]2O)cc1
pKi (Adenosine kinase): 3.74

OC[C@H]1O[C@@H](n2ccc3c(SCc4ccc(Br)cc4)ncnc32)[C@H](O)[C@@H]1O
pKi (Adenosine kinase): 3.60

OC[C@H]1O[C@@H](n2ccc3c(SCc4ccc(F)cc4F)ncnc32)[C@H](O)[C@@H]1O
pKi (Adenosine kinase): 4.80

OC[C@H]1O[C@@H](n2ccc3c(SCc4ccc(Cl)c(Cl)c4)ncnc32)[C@H](O)[C@@H]1O
pKi (Adenosine kinase): 4.54

COC(=O)c1ccc(CSc2ncnc3c2ccn3[C@@H]2O[C@H](CO)[C@@H](O)[C@H]2O)cc1
pKi (Adenosine kinase): 5.15

OC[C@H]1O[C@@H](n2ccc3c(SCc4ccccc4Br)ncnc32)[C@H](O)[C@@H]1O
pKi (Adenosine kinase): 3.97

OC[C@H]1O[C@@H](n2ccc3c(SCc4ccccc4F)ncnc32)[C@H](O)[C@@H]1O
pKi (Adenosine kinase): 4.23

COc1ccc(CSc2ncnc3c2ccn3[C@@H]2O[C@H](CO)[C@@H](O)[C@H]2O)cc1
survival at 25 µM (Toxoplasma gondii [1]): 0% | viability at 48 h, 5 µM [2]: 100% | pIC50 (Toxoplasma gondii [3]): 5.34 | survival at 5 µM (Toxoplasma gondii [10]): 100% | survival at 10 µM (Toxoplasma gondii [11]): 100% | viability at 48 h, 25 µM [4]: 100% | survival at 25 µM (Toxoplasma gondii [12]): 100% | survival at 50 µM (Toxoplasma gondii [13]): 100% | viability at 48 h, 10 µM [5]: 100% | survival at 10 µM (Toxoplasma gondii [6]): 5% | viability at 48 h, 50 µM [7]: 90.6% | pKi (Adenosine kinase): 5.24 | survival at 5 µM (Toxoplasma gondii [8]): 49.8% | survival at 50 µM (Toxoplasma gondii [9]): 0%

OC[C@H]1O[C@@H](n2ccc3c(SCc4ccccc4Cl)ncnc32)[C@H](O)[C@@H]1O
pKi (Adenosine kinase): 4.44

OC[C@H]1O[C@@H](n2ccc3c(SCc4ccc(Cl)cc4)ncnc32)[C@H](O)[C@@H]1O
pKi (Adenosine kinase): 4.96

O=[N+]([O-])c1ccc(CSc2ncnc3c2ccn3[C@@H]2O[C@H](CO)[C@@H](O)[C@H]2O)cc1
pKi (Adenosine kinase): 4.46

OC[C@H]1O[C@@H](n2ccc3c(SCc4ccc(F)cc4)ncnc32)[C@H](O)[C@@H]1O
pKi (Adenosine kinase): 4.43

Cc1cccc(CSc2ncnc3c2ccn3[C@@H]2O[C@H](CO)[C@@H](O)[C@H]2O)c1
pKi (Adenosine kinase): 5.07

N#Cc1ccc(CSc2ncnc3c2ccn3[C@@H]2O[C@H](CO)[C@@H](O)[C@H]2O)cc1
survival at 25 µM (Toxoplasma gondii [1]): 0% | viability at 48 h, 5 µM [2]: 100% | pIC50 (Toxoplasma gondii [3]): 5.28 | survival at 5 µM (Toxoplasma gondii [10]): 98.4% | survival at 10 µM (Toxoplasma gondii [11]): 100% | viability at 48 h, 25 µM [4]: 94.3% | survival at 25 µM (Toxoplasma gondii [12]): 100% | survival at 50 µM (Toxoplasma gondii [13]): 100% | viability at 48 h, 10 µM [5]: 100% | survival at 10 µM (Toxoplasma gondii [6]): 4% | viability at 48 h, 50 µM [7]: 82.1% | pKi (Adenosine kinase): 5.28 | survival at 5 µM (Toxoplasma gondii [8]): 52.5% | survival at 50 µM (Toxoplasma gondii [9]): 0%

OC[C@H]1O[C@@H](n2cc(I)c3c(SCc4ccccc4)ncnc32)[C@H](O)[C@@H]1O
pKi (Adenosine kinase): 4.08

OC[C@H]1O[C@@H](n2ccc3c(SCc4c(F)cccc4Cl)ncnc32)[C@H](O)[C@@H]1O
pKi (Adenosine kinase): 5.14

Nc1ccc(S(=O)(=O)Nc2ncccn2)cc1 [SULFADIAZINE]
survival at 25 µM (Toxoplasma gondii [1]): 59.8% | viability at 48 h, 5 µM [2]: 98.2% | pIC50 (Toxoplasma gondii [3]): 4.39 | viability at 48 h, 25 µM [4]: 99.8% | viability at 48 h, 10 µM [5]: 99.8% | survival at 10 µM (Toxoplasma gondii [6]): 64.8% | viability at 48 h, 50 µM [7]: 102% | survival at 5 µM (Toxoplasma gondii [8]): 74.6% | survival at 50 µM (Toxoplasma gondii [9]): 46.4%

OC[C@H]1O[C@@H](n2ccc3c(SCc4ccc(OC(F)(F)F)cc4)ncnc32)[C@H](O)[C@@H]1O
pKi (Adenosine kinase): 4.46

OC[C@H]1O[C@@H](n2ccc3c(SCc4ccc(Cl)cc4Cl)ncnc32)[C@H](O)[C@@H]1O
pKi (Adenosine kinase): 4.59

CC(C)(C)c1ccc(CSc2ncnc3c2ccn3[C@@H]2O[C@H](CO)[C@@H](O)[C@H]2O)cc1
pKi (Adenosine kinase): 4.62

OC[C@H]1O[C@@H](n2ccc3c(SCc4cccc(C(F)(F)F)c4)ncnc32)[C@H](O)[C@@H]1O
pKi (Adenosine kinase): 4.66

Cc1ccc(CSc2ncnc3c2ccn3[C@@H]2O[C@H](CO)[C@@H](O)[C@H]2O)cc1
pKi (Adenosine kinase): 4.72

OC[C@H]1O[C@@H](n2cnc3c(SCc4ccccc4)ncnc32)[C@H](O)[C@@H]1O [6-BENZYLTHIOINOSINE]
pKi (Adenosine kinase): 4.42

Cc1ccccc1CSc1ncnc2c1ccn2[C@@H]1O[C@H](CO)[C@@H](O)[C@H]1O
pKi (Adenosine kinase): 3.64

O=[N+]([O-])c1cccc(CSc2ncnc3c2ccn3[C@@H]2O[C@H](CO)[C@@H](O)[C@H]2O)c1
pKi (Adenosine kinase): 4.35
